Test results taken from PMC7758955 (ACS Omega, 2020).

Experiments:
[1] = molecular target: T1, COX-2 (human recombinant) (Homo sapiens, UniProt P35354); assay: COX Fluorescent Inhibitor Screening Assay Kit, COX-2; type: biochemical
T1 sequence (P35354 18-604): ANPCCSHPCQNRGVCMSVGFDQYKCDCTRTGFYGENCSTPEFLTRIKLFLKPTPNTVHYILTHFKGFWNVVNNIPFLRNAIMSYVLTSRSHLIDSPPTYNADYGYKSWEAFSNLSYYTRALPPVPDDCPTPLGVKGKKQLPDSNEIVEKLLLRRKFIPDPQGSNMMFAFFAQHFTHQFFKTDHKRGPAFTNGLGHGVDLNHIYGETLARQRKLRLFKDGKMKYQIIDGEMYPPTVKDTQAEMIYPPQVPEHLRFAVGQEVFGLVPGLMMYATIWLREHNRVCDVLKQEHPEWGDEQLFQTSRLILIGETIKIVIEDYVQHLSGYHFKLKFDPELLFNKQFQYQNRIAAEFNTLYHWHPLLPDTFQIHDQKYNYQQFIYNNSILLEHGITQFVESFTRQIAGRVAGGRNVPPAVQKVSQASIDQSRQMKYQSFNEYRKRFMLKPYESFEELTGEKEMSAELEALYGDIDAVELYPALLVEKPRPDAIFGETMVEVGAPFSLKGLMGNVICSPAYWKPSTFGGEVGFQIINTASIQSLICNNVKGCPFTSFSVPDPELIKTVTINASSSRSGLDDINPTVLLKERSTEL

COX-1 (ovine) = molecular target: T2, COX-1 (ovine) (Ovis aries, UniProt P05979); assay: COX Fluorescent Inhibitor Screening Assay Kit, COX-1; type: biochemical
T2 sequence (P05979 25-600): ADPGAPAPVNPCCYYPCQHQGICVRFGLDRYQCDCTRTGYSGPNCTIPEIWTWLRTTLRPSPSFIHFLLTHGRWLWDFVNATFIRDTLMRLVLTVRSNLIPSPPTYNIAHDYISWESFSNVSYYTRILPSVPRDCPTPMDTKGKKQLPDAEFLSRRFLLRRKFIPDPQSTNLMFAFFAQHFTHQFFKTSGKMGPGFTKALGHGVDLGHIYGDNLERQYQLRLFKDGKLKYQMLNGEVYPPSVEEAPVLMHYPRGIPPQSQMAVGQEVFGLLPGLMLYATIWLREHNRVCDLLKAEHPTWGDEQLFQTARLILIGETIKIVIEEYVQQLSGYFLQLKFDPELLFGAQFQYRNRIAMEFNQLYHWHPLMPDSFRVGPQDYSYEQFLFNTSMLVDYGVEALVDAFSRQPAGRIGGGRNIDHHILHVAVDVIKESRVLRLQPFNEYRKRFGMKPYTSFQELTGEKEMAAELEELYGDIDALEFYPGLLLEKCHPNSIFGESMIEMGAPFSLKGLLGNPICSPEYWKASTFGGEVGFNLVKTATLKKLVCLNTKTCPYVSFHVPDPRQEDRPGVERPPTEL

[2] = tested on: cryopreserved human hepatocytes; assay: Hepatocyte toxicity by WST-8 assay; type: cell-based; conditions: 200 μM, 2 h with shaking, relative to control (0.25 v/v% DMSO)
Method in brief: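 Thawed cryopreserved human hepatocytes were kept at 37 °C in humidified 5% CO2 and seeded at 5.0 × 10^4 cells/well. Test compound was added in DMSO (final 0.25% v/v; DMSO-only control), then shaken 2 h. CCK-8 (WST-8) reagent was added for another 4 h. Absorbance was read at 450 nm (reference 600 nm), and viability was expressed relative to control.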

| Structure (SMILES) | IC50 [1] [µM] | IC50 (COX-1 (ovine)) [µM] | COX-2 IC50 relative to that of DCF ([1]; ratio to DCF IC50) | COX-2 inhibition (in words) ([1]; up to a concentration of 100 μM) | cytotoxicity in cryopreserved human hepatocytes (cell viability, WST-8) [2] |
| --- | --- | --- | --- | --- | --- |
| O=C(O)Cc1ccccc1Nc1c(Cl)cc(F)cc1Cl [1b] | 27 | 0.67 | – | – | – |
| O=C(O)Cc1cc(F)ccc1Nc1c(Cl)cc(F)cc1Cl [1d] | 26 | 0.73 | – | – | – |
| O=C(O)C(F)(F)c1ccccc1Nc1c(Cl)cc(F)cc1Cl [2b] | > 100 | > 100 | – | – | – |
| O=C(O)C(F)(F)c1cc(F)ccc1Nc1c(Cl)cccc1Cl [2c] | 21 | > 100 | three times higher | – | much weaker than that of DCF |

Continued, in another order:

| IC50 [1] [µM] | IC50 (COX-1 (ovine)) [µM] | COX-2 IC50 relative to that of DCF ([1]; ratio to DCF IC50) | COX-2 inhibition (in words) ([1]; up to a concentration of 100 μM) | Structure (SMILES) | cytotoxicity in cryopreserved human hepatocytes (cell viability, WST-8) [2] |
| --- | --- | --- | --- | --- | --- |
| > 100 | > 100 | – | – | O=C(O)C(F)(F)c1cc(F)ccc1Nc1c(Cl)cc(F)cc1Cl [2d] | – |
| > 100 | > 100 | – | – | Fc1cc(Cl)c(Nc2ccc(F)cc2Cc2nnn[nH]2)c(Cl)c1 [3d] | – |
| > 100 | > 100 | – | did not inhibit COX-2 | O=S(=O)(O)Cc1ccccc1Nc1c(Cl)cccc1Cl [4a] | – |
